Among the data in the array DNA melting data of Ke et al. (doi:10.1101/2024.01.08.574731) are folding enthalpy and Tm values, retold here.

A short description of data set [1]: folding enthalpy; higher = less favourable; fluorescence melt of hairpins on a sequencing array, two-state fit. To be noted: sodium 0.088 M. Put shortly: (§1)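 Hairpins were imaged by Cy3 fluorescence on a sequenced MiSeq flow cell with annealed Cy3 and quencher oligos, in 50 mM Na-HEPES pH 8.0, 25 mM NaCl, in 2.5 °C steps up to 60 °C. Bootstrapped two-state fits of normalised signals gave melting temperature and folding enthalpy. Four replicates were combined by inverse variance, and fitted temperatures were raised by 9.35 °C to match UV melts.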

Data set [2] can be described thus: melting temperature; fluorescence melt of hairpins on a sequencing array, two-state fit, raised by 9.35 °C to match UV melts. To be noted: sodium 0.088 M. The essentials:
as §1

Turning to GAATAACCGAAAGGTTTC (((..(((....)))))), the folding enthalpy in data set [1] is -15.1 kcal/mol. Further, the Tm in data set [2] was 25.6 °C.
For GATCGTTAGAACGATC ((((((....)))))), in that order: -34.7 kcal/mol and 55.2 °C.
Taken in the same sequence, the figures for GATCGCGAGGGCGATC ((((((....)))))) were -38 kcal/mol and 68 °C.
Taken in the same sequence, the figures for GAATACGAAAGTATTC ((((((....)))))) were -34.4 kcal/mol and 55.5 °C.
Consider GCCCCGGGAAACCGGAGC ((.((((....)))).)), for which the folding enthalpy in data set [1] was -22.7 kcal/mol. In addition, the Tm in data set [2] was 56.1 °C.
For the sequence GCCAGTCCGAAAGGAGGC (((..(((....)))))), the folding enthalpy in data set [1] is -22.1 kcal/mol. For the same sequence, the Tm in data set [2] turned out to be 44.4 °C.
With GGTATGCGAAAGCAAACC (((.(((....))).))), the folding enthalpy in data set [1] is -30.2 kcal/mol. Also, the Tm in data set [2] is 53 °C.
On to GTTCGAGGAAACTTGGAC ((.(.((....)).).)), for which the folding enthalpy in data set [1] is -16 kcal/mol. Also, the Tm in data set [2] was determined as 31.2 °C.
Taken in the same sequence, the figures for GCGGGCGAAAGCCAACGC ((((((....)))..))) were -22.4 kcal/mol and 65.3 °C.
Taken in the same sequence, the figures for GCTTGGCGAAAGCCTTGC ((..(((....)))..)) were -18.1 kcal/mol and 43.5 °C.
Taken in the same sequence, the figures for GCAGAACGAAAGTTTTGC (((.(((....))).))) were -40.9 kcal/mol and 52.1 °C.
With GGCTACGGAAACGTGGTC (.(.(((....))).).), in data set [1], the folding enthalpy was -27.8 kcal/mol. In addition, the Tm in data set [2] was found to be 42 °C.
Take GCCAATTCGAAAGAAGGC (((..(((....)))))): the folding enthalpy in data set [1] was -20.6 kcal/mol. Also, in data set [2], the Tm came out at 38 °C.
Turning to GAGCAAGCGAAAGCTCTC (((..(((....)))))), the folding enthalpy in data set [1] was -11.6 kcal/mol. In addition, the Tm in data set [2] is 35.1 °C.
Taken in the same sequence, the figures for GAACTGGGAAACTGGTTC ((((..(....)..)))) were -25.8 kcal/mol and 33.3 °C.
Consider GGGAAAGGAAACTTTTCC ((.((((....)))).)), for which the folding enthalpy in data set [1] is -27 kcal/mol. For the same sequence, in data set [2], the Tm was found to be 40.6 °C.
Taken in the same sequence, the figures for GATCTGGGAAACCGGATC ((((.((....)).)))) were -44.8 kcal/mol and 49.8 °C.
Turning to GCACACGGAAACGTATGC (((.(((....))).))), the folding enthalpy in data set [1] was -28 kcal/mol. In data set [2], the Tm came to 45.2 °C.
Taken in the same sequence, the figures for GATCCGGGAAACCGGACC (.(((((....))))).) were -13.2 kcal/mol and 44.1 °C.
Regarding GGGCCAGGAAACCAGCCC ((((..(....)..)))), in data set [1], the folding enthalpy was -26.8 kcal/mol. Further, the Tm in data set [2] was determined as 43.9 °C.
For GAGGGCCGAAAGGCCTC (((.(((....)))))), in that order: -9.74 kcal/mol and 52.6 °C.
Taken in the same sequence, the figures for GATCGATTCTCGATC ((((((...)))))) were -38.8 kcal/mol and 53.3 °C.
Taken in the same sequence, the figures for GGCCGGCGAAAGCCGCC (((.(((....)))))) were -12 kcal/mol and 65.3 °C.
Consider GATCCCTTCTGGGATC ((((((....)))))), for which the folding enthalpy in data set [1] is -39.1 kcal/mol. Further, the Tm in data set [2] was determined as 62.5 °C.
For GGATCCGGAAACGAATCC ((((.((....)).)))), in that order: -29 kcal/mol and 41.8 °C.
GCGAGCCCGAAAGGGCGC (((..(((....)))))): the folding enthalpy in data set [1] was -7.38 kcal/mol. Besides, the Tm in data set [2] stood at 55.8 °C.
For GGTTTGCGAAAGCATACC (((.(((....))).))), in that order: -40.6 kcal/mol and 52.9 °C.
Consider GAATGCGGAAACGCATTC (((((((....))))))), for which, in data set [1], the folding enthalpy is -39.1 kcal/mol. For the same sequence, the Tm in data set [2] turned out to be 67.5 °C.
For GTTACCGAAAGGTCTAAC ((((((....)))..))), in that order: -9.14 kcal/mol and 29.2 °C.
Taken in the same sequence, the figures for GTGAATGAAAATTCAC ((((((....)))))) were -29.8 kcal/mol and 52.3 °C.
With GAGGGCGAAAGCCTCTC ((((((....))).))), the folding enthalpy in data set [1] was -16.1 kcal/mol. Further, the Tm in data set [2] was 53.2 °C.
Taken in the same sequence, the figures for GGGTGTTCGAAAGAACCC (((..(((....)))))) were -16.7 kcal/mol and 52 °C.
For the sequence GATCGGGTCACCGATC ((((((....)))))), in data set [1], the folding enthalpy was -36.4 kcal/mol. Further, in data set [2], the Tm was 67.4 °C.
On to GGGTCCCCGAAAGGGCCC (((..(((....)))))), for which, in data set [1], the folding enthalpy was -23.1 kcal/mol. In addition, the Tm in data set [2] was 56 °C.
In the case of GCAGACGGAAACACCTGC ((((..(....)..)))), the folding enthalpy in data set [1] is -18.1 kcal/mol. In addition, in data set [2], the Tm worked out at 28.6 °C.
Taken in the same sequence, the figures for GCGGCTTCCCGC ((((....)))) were -26.3 kcal/mol and 58.2 °C.
For GCGTTGCGAAAGCACGGC ((..(((....)))..)), in that order: -13.6 kcal/mol and 58.9 °C.
Taken in the same sequence, the figures for GGCACCGAAAGGTGAGCC ((((((....)))..))) were -13.3 kcal/mol and 52.6 °C.
For GATCGGCGAACCGATC ((((((....)))))), the folding enthalpy in data set [1] is -38.2 kcal/mol. Moreover, the Tm in data set [2] was found to be 56.2 °C.
As to GCAGCGCGAAAGCTATGC (((..((....))..))), in data set [1], the folding enthalpy was -16.8 kcal/mol. Besides, in data set [2], the Tm turned out to be 45.2 °C.
Taken in the same sequence, the figures for GCGTTGGCGAAAGCCCGC (((..(((....)))))) were -18.8 kcal/mol and 57.3 °C.
For GGTTCAGCGAAAGCTACC (((..(((....)))))), in that order: -16 kcal/mol and 32.7 °C.
GATCATTAGGATGATC ((((((....)))))): in data set [1], the folding enthalpy is -35.3 kcal/mol. The Tm in data set [2] worked out at 47.8 °C.
Consider GCACGGCGAAAGCCTGGC ((..(((....)))..)), for which the folding enthalpy in data set [1] was -15.2 kcal/mol. For the same sequence, in data set [2], the Tm amounted to 51.7 °C.
For GAATCCGAAAGGAGTTC ((((((....))).))), in that order: -15.9 kcal/mol and 35.3 °C.
For GATACCCGAAAGGGCATC (((.(((....))).))), in that order: -18.8 kcal/mol and 49.5 °C.
For CAACCCGAAAGGCTTG (((.((....)).))), in data set [1], the folding enthalpy is -16 kcal/mol. Further, the Tm in data set [2] came out at 30.2 °C.
For GGCGACGAAAGTCTGCC ((((((....))).))), in that order: -36.6 kcal/mol and 59.2 °C.
Taken in the same sequence, the figures for GGCTCCGAAAGGAAAGCC ((((((....)))..))) were -30.1 kcal/mol and 54.3 °C.
In the case of GCGTCGCGAAAGCGTTGC ((..(((....)))..)), the folding enthalpy in data set [1] was -17.9 kcal/mol. For the same sequence, in data set [2], the Tm was 48.6 °C.
Taken in the same sequence, the figures for GGGCTGCGAAAGCACCC (((.(((....)))))) were -21.4 kcal/mol and 57.2 °C.
As for GGTGCCGAAAGGCTCACC ((((((....)))..))), in data set [1], the folding enthalpy was -11.6 kcal/mol. In addition, the Tm in data set [2] worked out at 46.3 °C.
In the case of GGTCCCGCGAAAGCGACC (((..(((....)))))), the folding enthalpy in data set [1] is -11.3 kcal/mol. For the same sequence, the Tm in data set [2] was 37.7 °C.
For CGCGGACGCCTCCGCG ((((((....)))))), in that order: -32 kcal/mol and 68.8 °C.
For TGTAGGAAACTACA (((((....))))), in that order: -16.9 kcal/mol and 36.9 °C.
Taken in the same sequence, the figures for GATCATGGAATGATC ((((((...)))))) were -39.3 kcal/mol and 56.5 °C.
Turning to GGCGTTGGAAACAACACC ((.((((....)))).)), the folding enthalpy in data set [1] is -33.6 kcal/mol. For the same sequence, the Tm in data set [2] is 46.7 °C.
Consider GCAGATGGAAACATCTGC (((((((....))))))), for which the folding enthalpy in data set [1] is -37.5 kcal/mol. In data set [2], the Tm came out at 67.1 °C.
For GCGTTACCACGC ((((....)))), in that order: -24.2 kcal/mol and 52.8 °C.
For GACGTAGGAAACTATGTC (((.(((....))).))), in that order: -30 kcal/mol and 43.9 °C.
For GATCACGTCCGTGATC ((((((....)))))), the folding enthalpy in data set [1] is -41.6 kcal/mol. The Tm in data set [2] came out at 61.1 °C.
Taken in the same sequence, the figures for GACAACCGAAAGGTCGTC (((.(((....))).))) were -38.6 kcal/mol and 49.5 °C.
On to GCATTATCGAAAGATTGC (((..(((....)))))), for which the folding enthalpy in data set [1] was -14.4 kcal/mol. Further, in data set [2], the Tm is 30.6 °C.
Take GTAATGGCGAAAGCCTAC (((..(((....)))))): the folding enthalpy in data set [1] was -7.82 kcal/mol. Moreover, in data set [2], the Tm came to 31.3 °C.
For GGCCTGGGAAACCGGGTC (.((.((....)).)).), in that order: -27.7 kcal/mol and 49 °C.
For GCTAGTCGAAAGACAGC (((.(((....)))))), the folding enthalpy in data set [1] was -24.8 kcal/mol. The Tm in data set [2] was 52.1 °C.
Taken in the same sequence, the figures for GTATGCGAAAGCATCTAC ((((((....)))..))) were -11.3 kcal/mol and 40 °C.
Taken in the same sequence, the figures for GCGGGTTTCCGC ((((....)))) were -28.2 kcal/mol and 59.2 °C.
For GGTATTGGAAACAATGCC ((.((((....)))).)), in that order: -37.1 kcal/mol and 47.7 °C.
With GGACAAGGAAACTTGTCC (((((((....))))))), the folding enthalpy in data set [1] is -45 kcal/mol. For the same sequence, the Tm in data set [2] stood at 61 °C.
Taken in the same sequence, the figures for GCGTCAGCGAAAGCTCGC (((..(((....)))))) were -10.1 kcal/mol and 47.2 °C.
Taken in the same sequence, the figures for GTTCGCGAAAGCGGCAAC ((((((....)))..))) were -10.2 kcal/mol and 26.8 °C.
Taken in the same sequence, the figures for GATCCAAATTTGGATC ((((((....)))))) were -36.1 kcal/mol and 52.9 °C.
On to GTTGCTGAAAAGCAAC ((((((....)))))), for which the folding enthalpy in data set [1] is -32.8 kcal/mol. The Tm in data set [2] came to 66 °C.
